pIC50: −log10 of the molar value. The source made the active and inactive calls. The calls are words filed in the database; no cut-off is given here.
Assays:
Leishmania donovani [1] = assay: Antileishmanial activity against Leishmania donovani MHOM/IN/80/Dd8 promastigotes transfected with luciferase reporter gene assessed as inhibition of promastigotes growth incubated for 72 hrs by Steady-Glo reagent based luminescence analysis; assay type: functional, organism-based; settings: for pIC50: MHOM/IN/80/Dd8, 72 h
How it was run: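 Luciferase-transgenic L. donovani promastigotes kept under G418 (20 μg mL⁻¹) in Medium 199 with 10% FCS at 25 ± 1 °C. Late-log cells seeded at 5×10⁵ per well with serial dilutions in DMSO for 72 h, DMSO controls run alongside. Luminescence read with Steady-Glo. % inhibition = (N−n)/N×100 vs untreated. IC50 by probit analysis, mean ± SD of three assays.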

Leishmania donovani [2] = assay: Antileishmanial activity against Leishmania donovani MHOM/IN/80/Dd8 amastigotes infected in mouse J774.A1 cells assessed as inhibition of amastigotes growth incubated for 48 hrs by Steady-Glo reagent based luminescence analysis; assay type: functional, organism-based; settings: for pIC50: MHOM/IN/80/Dd8, J774.A1, 48 h
How it was run: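 J774A cells (2×10⁵ per well, RPMI-1640 with 15% FCS) incubated 24 h at 37 °C in CO2, then infected with stationary-phase luciferase promastigotes (2×10⁶ per well) to give amastigotes. Compound added in fresh medium for 48 h at 37 °C. Medium replaced by PBS, Steady-Glo luminescence read, % inhibition vs untreated. IC50 by probit analysis, mean ± SD of three assays.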

[3] = Cytotoxicity against mouse J774.A1 cells assessed as reduction in cell growth incubated for 48 hrs by MTT assay; assay type: toxicity, cell-based
How it was run: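 J774A cells seeded at 0.2 million per well, incubated overnight at 37 °C with 5% CO2, then exposed to compound dilutions in DMSO (DMSO controls) for 48 h. Viability by MTT formazan, OD at 600 nm against blank. CC50 is the concentration giving 50% viability loss vs medium-only cells, from probit analysis. Mean ± SD of three assays.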

[4] = Selectivity index, ratio of CC50 for cytotoxicity against mouse J774.A1 cells to IC50 for antileishmanial activity against Leishmania donovani MHOM/IN/80/Dd8 amastigotes infected in mouse J774.A1 cells; assay type: toxicity, cell-based; settings: read-out: Ratio CC50/IC50
How it was run: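 SI = CC50 in J774A cells (MTT, 48 h) divided by IC50 against intracellular amastigotes (luciferase, 48 h). Both values are means of three independent assays.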

Brugia malayi = assay: Antifilarial activity against Brugia malayi assessed as reduction in worm viability by measuring inhibition of MTT reduction at 50 to 100 uM incubated for 24 hrs by MTT assay relative to control; assay type: functional; settings: dose 50-100 µM
Plasmodium falciparum = assay: Antimalarial activity against Plasmodium falciparum 3D7; assay type: functional, organism-based
[5] = Stability of compound in simulated intestinal fluid assessed as parent compound remaining at pH 6.8 measured for 120 mins by LC-MS/MS analysis; assay type: ADME; settings: read-out: Stability
How it was run: (§1)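 Simulated fluids prepared to USP (SGF pH 1.2, SIF pH 6.8, SPF pH 7.4) and hamster plasma pre-incubated at 37 ± 2 °C for 15 min in a shaking water bath, then spiked with compound. Aliquots taken at intervals up to 120 min, quenched with acetonitrile, vortexed and centrifuged. Remaining analyte quantified by LC-MS/MS.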

[6] = Stability of compound in simulated gastric fluid assessed as parent compound remaining at pH 1.2 measured for 120 mins by LC-MS/MS analysis; assay type: ADME; settings: read-out: Stability; how it was run: as §1
[7] = Stability of compound in simulated physiological fluid assessed as compound remaining at pH 7.4 measured for 120 mins by LC-MS analysis; assay type: physicochemical; settings: read-out: Stability; how it was run: as §1
[8] = Stability of compound in golden hamster plasma assessed as compound remaining measured for 120 mins by LC-MS analysis; assay type: ADME, cell-free, Mesocricetus auratus; settings: read-out: Stability; how it was run: as §1
[9] = Cmax in golden hamster at 50 mg/kg, po measured after 5 mins to 24 hrs by LC-MS/MS analysis; assay type: ADME, organism-based, Mesocricetus auratus; set-up: dose 50 mg/kg, time upper 1440 min, time lower 5 min, route po; settings: in vivo
How it was run: (§2)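 Golden hamsters fasted before dosing, oral 50 mg kg⁻¹. Retro-orbital blood drawn under anesthesia from 5 min to 24 h, spun at 6000g for 20 min, plasma stored at -80 °C. Protein precipitation with acetonitrile containing carbamazepine IS (3 ng mL⁻¹). LC-MS/MS on C18 column, isocratic 90% acetonitrile, positive mode, transition m/z 375.2/198.3. Parameters from non-compartmental analysis.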

[10] = Tmax in golden hamster at 50 mg/kg, po measured after 5 mins to 24 hrs by LC-MS/MS analysis; assay type: ADME, organism-based, Mesocricetus auratus; settings: in vivo, time 5-1440 min; how it was run: as §2
[11] = AUC in golden hamster at 50 mg/kg, po measured after 5 mins to 24 hrs by LC-MS/MS analysis; assay type: ADME, organism-based, Mesocricetus auratus; set-up: time lower 5 min, dose 50 mg/kg, time upper 1440 min, route po; settings: in vivo; how it was run: as §2
[12] = Half life in golden hamster at 50 mg/kg, po measured after 5 mins to 24 hrs by LC-MS/MS analysis; assay type: ADME, organism-based, Mesocricetus auratus; settings: in vivo, time 5-1440 min; how it was run: as §2
[13] = Clearance in golden hamster at 50 mg/kg, po measured after 5 mins to 24 hrs by LC-MS/MS analysis; assay type: ADME, organism-based, Mesocricetus auratus; settings: in vivo, time 5-1440 min; how it was run: as §2
[14] = Volume of distribution in golden hamster at 50 mg/kg, po measured after 5 mins to 24 hrs by LC-MS/MS analysis; assay type: ADME, organism-based, Mesocricetus auratus; settings: in vivo, time 5-1440 min; how it was run: as §2
[15] = MRT in golden hamster at 50 mg/kg, po measured after 5 mins to 24 hrs by LC-MS/MS analysis; assay type: ADME, organism-based, Mesocricetus auratus; settings: in vivo, time 5-1440 min; how it was run: as §2

SMILES | pIC50 (Leishmania donovani [1]) | pIC50 (Leishmania donovani [2]) | CC50 at 48 h [3] [µM] | selectivity ratio [4] | also measured
O=C1OC(O)C(NCc2cn(-c3ccc(Cl)c(Cl)c3)nn2)=C1Cl (stereo not given) | 4.47 | 5.06 | 84.2 | 9.75 | inhibition (INH) (Brugia malayi): 52%
Cc1ccc(-n2cc(CNC3=C(Cl)C(=O)OC3O)nn2)cc1F (stereo not given) | ≤ 4.30 | ≤ 4.70 |  |  | inhibition (INH) (Brugia malayi): 66%
COc1cc(-n2cc(CNC3=C(Cl)C(=O)OC3O)nn2)cc(OC)c1OC (stereo not given) | ≤ 4.00 | 4.95 | 84.8 | 7.5 | 
Cc1ccc(C)c(-n2cc(CNC3=C(Cl)C(=O)OC3O)nn2)c1 (stereo not given) | ≤ 4.30 | ≤ 4.30 |  |  | pIC50 (Plasmodium falciparum): 5.34
CCCCCCCCCCCCCCCCOP(=O)([O-])OCC[N+](C)(C)C [MILTEFOSINE] |  | 5.03 | 52.1 | 5.53 | 
CC(C)c1ccc(-n2cc(CNC3=C(Cl)C(=O)OC3O)nn2)cc1 (stereo not given) |  | ≤ 4.30 |  |  | inhibition (Leishmania donovani [1]): inactive
O=C1OC(O)C(NCc2cn(-c3ccc(F)c(Cl)c3)nn2)=C1Cl (stereo not given) | 4.45 | 4.98 | 78 | 7.38 | 
CCCCc1ccc(-n2cc(CNC3=C(Cl)C(=O)OC3O)nn2)cc1 (stereo not given) | ≤ 4.30 |  |  |  | inhibition (Leishmania donovani [2]): inactive
O=C1OC(O)C(NCc2cn(-c3ccc(F)cc3)nn2)=C1Cl (stereo not given) | ≤ 4.30 |  |  |  | inhibition (Leishmania donovani [2]): inactive; pIC50 (Plasmodium falciparum): 5.35
COc1ccc(-n2cc(CNC3=C(Cl)C(=O)OC3O)nn2)cc1OC (stereo not given) |  |  |  |  | inhibition (Leishmania donovani [1]): inactive; inhibition (Leishmania donovani [2]): inactive
COc1ccc(-n2cc(CNC3=C(Cl)C(=O)OC3O)nn2)cc1 (stereo not given) | ≤ 4.30 | ≤ 4.60 |  |  | pIC50 (Plasmodium falciparum): 5.31
CCc1ccc(-n2cc(CNC3=C(Cl)C(=O)OC3O)nn2)cc1 (stereo not given) | ≤ 4.30 |  |  |  | inhibition (Leishmania donovani [2]): inactive
O=C1OC(O)C(NCc2cn(-c3ccc(F)c(F)c3)nn2)=C1Cl (stereo not given) | ≤ 4.30 | 5.08 | 172 | 20.5 | pIC50 (Plasmodium falciparum): 5.44; remaining at 2 h [5]: ≥ 70%; remaining at 2 h [6]: ≥ 70%; remaining at 2 h [7]: ≥ 70%; remaining at 2 h [8]: ≥ 70%; Cmax [9]: 1110 ng/mL; Tmax [10]: 2 h; AUC [11]: 4500 ng·h/mL; half-life [12]: 2.15 h; CL/F [13]: 207 mL/min/kg; Vd [14]: 38.15 L/kg; MRT [15]: 3.64 h
CC(C)(C)c1ccc(-n2cc(CNC3=C(Cl)C(=O)OC3O)nn2)cc1 (stereo not given) | ≤ 4.30 | ≤ 4.60 |  |  | pIC50 (Plasmodium falciparum): 5.36
O=C1OC(O)C(NCc2cn(-c3ccccc3Oc3ccccc3)nn2)=C1Cl (stereo not given) | ≤ 4.30 | ≤ 4.70 |  |  | pIC50 (Plasmodium falciparum): 5.33
Cc1ccc(-n2cc(CNC3=C(Cl)C(=O)OC3O)nn2)cc1 (stereo not given) | ≤ 4.30 |  |  |  | inhibition (Leishmania donovani [2]): inactive
O=C1OC(O)C(NCc2cn(-c3cccc(C(F)(F)F)c3)nn2)=C1Cl (stereo not given) | 4.49 | 5.07 | 102 | 12.1 | 
O=C1OC(O)C(NCc2cn(-c3ccccc3)nn2)=C1Cl (stereo not given) | ≤ 4.30 |  |  |  | inhibition (Leishmania donovani [2]): inactive
O=C1OC(O)C(NCc2cn(-c3ccccc3[N+](=O)[O-])nn2)=C1Cl (stereo not given) | ≤ 4.30 | ≤ 4.60 |  |  | 
O=C1OC(O)C(NCc2cn(-c3ccc(Cl)cc3)nn2)=C1Cl (stereo not given) | ≤ 4.30 | ≤ 4.30 |  |  | 
Cc1cc(C)c(-n2cc(CNC3=C(Cl)C(=O)OC3O)nn2)c(C)c1 (stereo not given) | ≤ 4.30 | ≤ 4.70 |  |  | 
Cc1ccc(-n2cc(CNC3=C(Cl)C(=O)OC3O)nn2)cc1C (stereo not given) | 4.49 | 5.00 | 93.5 | 9.27 | inhibition (INH) (Brugia malayi): 52%
O=C1OC(O)C(NCc2cn(-c3ccc(F)c(C(F)(F)F)c3)nn2)=C1Cl (stereo not given) | 4.51 | 5.04 | 136 | 15 | 
O=C1OC(O)C(NCc2cn(-c3ccc4c(c3)OCO4)nn2)=C1Cl (stereo not given) | ≤ 4.30 | ≤ 4.30 |  |  | pIC50 (Plasmodium falciparum): 5.36; inhibition (INH) (Brugia malayi): 52%
C#CCNC1=C(Cl)C(=O)OC1O (stereo not given) | ≤ 4.30 | 4.95 | 97.2 | 8.56 | inhibition (INH) (Brugia malayi): 65%
